# Measurements as given in ChEMBL document CHEMBL1914351, “Design, synthesis and biological evaluation of 3-substituted 2,5-dimethyl-N-(3-(1H-tetrazol-5-yl)phenyl)pyrroles as novel potential HIV-1 gp41 inhibitors” (Bioorg Med Chem, 2011).
# What was measured:
# [1] = Inhibition of HIV1 gp41 assessed as gp41-six-helix bundle formation after 30 mins by sandwich ELISA; parameters: species or system Human immunodeficiency virus 1
# Procedure, shortened: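 N36 peptide (2 µM) preincubated with graded compound concentrations at 37 °C for 30 min, then C34 (2 µM) added for another 30 min at 37 °C. Mixture captured on plates coated with anti-6-HB rabbit IgG (10 µg/mL); detected with mAb NC-1, biotinylated anti-mouse IgG, SA-HRP, TMB; A450. Percent inhibition calculated; triplicate.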
# [2] = test system: Human immunodeficiency virus 1; experiment: Antiviral activity against HIV1 3B infected in human MT2 cells assessed as inhibition of p24 production after 4 days by ELISA; type: functional, organism-based
# [3] = Cytotoxicity against human MT2 cells after 4 days using XTT assay; type: cell-based
# Procedure, shortened: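 MT-2 cells (5×10^5/mL) mixed with equal volume of graded compound concentrations, 37 °C for 4 days; XTT (1 mg/mL) containing 0.02 µM PMS added, A450 read after 4 h. CC50 calculated by CalcuSyn; triplicate, mean ± SD.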
# [4] = Selectivity index, ratio of CC50 for human MT2 cells to EC50 for HIV1 3B; type: toxicity, cell-based; details: read-out: Ratio CC50/EC50
# Procedure, shortened: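 Ratio CC50/EC50, CC50 from XTT cytotoxicity in MT-2 cells over 4 days and EC50 from p24 inhibition in HIV-1 IIIB-infected MT-2 cells at day 4.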
# [5] = Human immunodeficiency virus 1, 3B, MT2, 96 h, read-out: EC50
Compound,IC50 ([1]; read-out: IC50),"EC50 [2, 5]",IC50 [1],EC50 ([2]; mt2),CC50 at 96 h [3],selectivity ratio [4]
COc1ccc(N2C(=O)/C(=C/c3cc(C)n(-c4cccc(-c5nnn[nH]5)c4)c3C)SC2=S)cc1,9.2 µM,47.9 µM,–,–,87 µM,1.8
Cc1cc(/C=C/[N+](=O)[O-])c(C)n1-c1cccc(-c2nnn[nH]2)c1,–,29.3 µM,Not Active,–,78.8 µM,2.7
CCOC(=O)/C(C#N)=C/c1cc(C)n(-c2cccc(-c3nnn[nH]3)c2)c1C,–,18 µM,Not Active,–,76.8 µM,4.3
Cc1cc(/C=C2\SC(=S)N(c3ccccc3)C2=O)c(C)n1-c1cccc(-c2nnn[nH]2)c1,4.4 µM,3.2 µM,–,–,61 µM,19
COc1cccc(N2C(=O)/C(=C/c3cc(C)n(-c4cccc(-c5nnn[nH]5)c4)c3C)SC2=S)c1,3.1 µM,6 µM,–,–,40.6 µM,6.8
Cc1cc(/C=C2\SC(=S)N(c3cccc(Br)c3)C2=O)c(C)n1-c1cccc(-c2nnn[nH]2)c1,–,9.8 µM,Not Active,–,22.6 µM,2.3
Cc1cc(/C=C2\SC(=S)N(c3cccc([N+](=O)[O-])c3)C2=O)c(C)n1-c1cccc(-c2nnn[nH]2)c1,3.2 µM,23.9 µM,–,–,77 µM,3.2
Cc1cc(/C=C2\SC(=S)N(c3ccc(C(F)(F)F)cc3)C2=O)c(C)n1-c1cccc(-c2nnn[nH]2)c1,2.7 µM,13.1 µM,–,–,27.1 µM,2.1
Cc1cc(/C=C2\SC(=S)N(c3ccc(Br)cc3)C2=O)c(C)n1-c1cccc(-c2nnn[nH]2)c1,4.6 µM,2.2 µM,–,–,46.8 µM,21
COc1ccc(N2C(=O)N/C(=C\c3cc(C)n(-c4cccc(-c5nnn[nH]5)c4)c3C)C2=O)cc1,22.6 µM,51.6 µM,–,–,101 µM,2
Cc1cc(/C=C2\NC(=O)N(c3cccc(C(F)(F)F)c3)C2=O)c(C)n1-c1cccc(-c2nnn[nH]2)c1,41.6 µM,48.9 µM,–,–,76.5 µM,1.6
O=C(O)c1cc(-n2cccc2)ccc1Cl,58.7 µM,–,–,–,–,–
Cc1ccc(C)n1-c1cccc(-c2nnn[nH]2)c1,25.6 µM,–,–,–,–,32

# Further lines, with some results ahead:
IC50 ([1]; read-out: IC50),"EC50 [2, 5]",IC50 [1],EC50 ([2]; mt2),Compound,CC50 at 96 h [3],selectivity ratio [4]
–,–,Not Active,Not Active,Cc1cc(C=C(C#N)C#N)c(C)n1-c1cccc(-c2nnn[nH]2)c1,> 400 µM,–
12.1 µM,17.2 µM,–,–,CCOC(=O)C(=Cc1cc(C)n(-c2cccc(-c3nnn[nH]3)c2)c1C)C(=O)OCC,77.4 µM,4.5
–,6.8 µM,Not Active,–,Cc1cc(/C=C2\SC(=S)N(c3cccc(C(F)(F)F)c3)C2=O)c(C)n1-c1cccc(-c2nnn[nH]2)c1,15.8 µM,2.3
7.7 µM,6.3 µM,–,–,Cc1cc(/C=C2\SC(=S)N(c3cccc(O)c3)C2=O)c(C)n1-c1cccc(-c2nnn[nH]2)c1,35.6 µM,5.7
20.6 µM,25.7 µM,–,–,Cc1cc(/C=C2\SC(=S)N(c3ccc(O)cc3)C2=O)c(C)n1-c1cccc(-c2nnn[nH]2)c1,45.6 µM,1.8
12.7 µM,12.3 µM,–,–,Cc1cc(/C=C2\SC(=S)N(Cc3ccccc3)C2=O)c(C)n1-c1cccc(-c2nnn[nH]2)c1,150 µM,12
28.1 µM,4.1 µM,–,–,Cc1cc(/C=C2\SC(=S)N(CCc3ccccc3)C2=O)c(C)n1-c1cccc(-c2nnn[nH]2)c1,45.7 µM,11
